Source: ChEMBL document CHEMBL5058577, “EUbOPEN Chemogenomics Library 2 (Multiplex)” (2022)

Tested on: HEK-293T
Experiment: Multiplex assay against HEK293T
Assay type: toxicity, cell-based
Details: human
Summary of the method: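 Four dyes were applied at seeding to live cells: Hoechst33342, BioTracker Green Microtubule Cytoskeleton Dye, MitoTracker Red and Annexin V Alexa Fluor 680. Imaging after compound addition used a CQ1 microscope at 37°C and 5% CO2. CellPathfinder machine-learning gating then sorted cells into Hoechst high-intensity objects or normal cells, normal cells into healthy, pyknosed or fragmented nuclei, and pyknosed cells into mitotic or apoptotic, with tubulin, mitochondrial-mass and membrane-permeability phenotypes given as per cents of healthy-nucleus cells.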

[1] = 12 h, 1 µM, compound concentration 1 uM, replicate 1
[2] = 12 h, 1 µM, compound concentration 1 uM, replicate 2
[3] = 12 h, 10 µM, compound concentration 10 uM, replicate 1
[4] = 12 h, 10 µM, compound concentration 10 uM, replicate 2
[5] = 24 h, 1 µM, compound concentration 1 uM, replicate 1
[6] = 24 h, 1 µM, compound concentration 1 uM, replicate 2
[7] = 24 h, 10 µM, compound concentration 10 uM, replicate 1
[8] = 24 h, 10 µM, compound concentration 10 uM, replicate 2
[9] = 48 h, 1 µM, compound concentration 1 uM, replicate 1
[10] = 48 h, 1 µM, compound concentration 1 uM, replicate 2
[11] = 48 h, 10 µM, compound concentration 10 uM, replicate 1
[12] = 48 h, 10 µM, compound concentration 10 uM, replicate 2

Cc1cc(O)c(-c2ccc([C@@H](C)CN(C)C)cc2)c2c1[nH]c(=O)c1sccc12
Population Apoptotic (%) [1]: 63% | Population Fragmented Nuclei (%) [1]: 14% | Population Healthy Nuclei (%) [1]: 49% | Population Hoechst High Intensity Objects (%) [1]: 27% | Population Membrane Permeable-Phenotype (%) [1]: 0% | Population Mitochondria Different-Phenotype (%) [1]: 90% | Population Mitotic Cells (%) [1]: 36% | Population Normal (%) [1]: 72% | Population Pyknosed Nuclei (%) [1]: 36% | Population Tubulin-Different-Phenotype (%) [1]: 78% | Total Cell Count [1]: 209 | Population Apoptotic (%) [2]: 59% | Population Fragmented Nuclei (%) [2]: 8% | Population Healthy Nuclei (%) [2]: 66% | Population Hoechst High Intensity Objects (%) [2]: 28% | Population Membrane Permeable-Phenotype (%) [2]: 1% | Population Mitochondria Different-Phenotype (%) [2]: 91% | Population Mitotic Cells (%) [2]: 40% | Population Normal (%) [2]: 71% | Population Pyknosed Nuclei (%) [2]: 25% | Population Tubulin-Different-Phenotype (%) [2]: 74% | Total Cell Count [2]: 207 | Population Apoptotic (%) [3]: 53% | Population Fragmented Nuclei (%) [3]: 6% | Population Healthy Nuclei (%) [3]: 44% | Population Hoechst High Intensity Objects (%) [3]: 41% | Population Membrane Permeable-Phenotype (%) [3]: 0% | Population Mitochondria Different-Phenotype (%) [3]: 100% | Population Mitotic Cells (%) [3]: 46% | Population Normal (%) [3]: 58% | Population Pyknosed Nuclei (%) [3]: 48% | Population Tubulin-Different-Phenotype (%) [3]: 60% | Total Cell Count [3]: 268 | Population Apoptotic (%) [4]: 70% | Population Fragmented Nuclei (%) [4]: 7% | Population Healthy Nuclei (%) [4]: 60% | Population Hoechst High Intensity Objects (%) [4]: 28% | Population Mitochondria Different-Phenotype (%) [4]: 94% | Population Mitotic Cells (%) [4]: 29% | Population Normal (%) [4]: 71% | Population Pyknosed Nuclei (%) [4]: 31% | Population Tubulin-Different-Phenotype (%) [4]: 72% | Total Cell Count [4]: 195 | Population Apoptotic (%) [5]: 65% | Population Fragmented Nuclei (%) [5]: 9% | Population Healthy Nuclei (%) [5]: 60% | Population Hoechst High Intensity Objects (%) [5]: 21% | Population Membrane Permeable-Phenotype (%) [5]: 0% | Population Mitochondria Different-Phenotype (%) [5]: 89% | Population Mitotic Cells (%) [5]: 34% | Population Normal (%) [5]: 78% | Population Pyknosed Nuclei (%) [5]: 30% | Population Tubulin-Different-Phenotype (%) [5]: 67% | Total Cell Count [5]: 230 | Population Apoptotic (%) [6]: 68% | Population Healthy Nuclei (%) [6]: 70% | Population Mitochondria Different-Phenotype (%) [6]: 93% | Population Mitotic Cells (%) [6]: 31% | Population Pyknosed Nuclei (%) [6]: 19% | Population Tubulin-Different-Phenotype (%) [6]: 74% | Total Cell Count [6]: 205 | Population Apoptotic (%) [7]: 73% | Population Fragmented Nuclei (%) [7]: 8% | Population Healthy Nuclei (%) [7]: 67% | Population Hoechst High Intensity Objects (%) [7]: 36% | Population Membrane Permeable-Phenotype (%) [7]: 1% | Population Mitochondria Different-Phenotype (%) [7]: 92% | Population Mitotic Cells (%) [7]: 26% | Population Normal (%) [7]: 63% | Population Pyknosed Nuclei (%) [7]: 24% | Population Tubulin-Different-Phenotype (%) [7]: 70% | Total Cell Count [7]: 290 | Population Apoptotic (%) [8]: 85% | Population Fragmented Nuclei (%) [8]: 7% | Population Healthy Nuclei (%) [8]: 69% | Population Hoechst High Intensity Objects (%) [8]: 25% | Population Membrane Permeable-Phenotype (%) [8]: 0% | Population Mitochondria Different-Phenotype (%) [8]: 93% | Population Mitotic Cells (%) [8]: 14% | Population Normal (%) [8]: 74% | Population Pyknosed Nuclei (%) [8]: 23% | Population Tubulin-Different-Phenotype (%) [8]: 80% | Total Cell Count [8]: 203 | Population Apoptotic (%) [9]: 86% | Population Fragmented Nuclei (%) [9]: 13% | Population Healthy Nuclei (%) [9]: 65% | Population Hoechst High Intensity Objects (%) [9]: 24% | Population Membrane Permeable-Phenotype (%) [9]: 0% | Population Mitochondria Different-Phenotype (%) [9]: 90% | Population Mitotic Cells (%) [9]: 13% | Population Normal (%) [9]: 75% | Population Pyknosed Nuclei (%) [9]: 20% | Population Tubulin-Different-Phenotype (%) [9]: 76% | Total Cell Count [9]: 249 | Population Apoptotic (%) [10]: 69% | Population Fragmented Nuclei (%) [10]: 16% | Population Healthy Nuclei (%) [10]: 67% | Population Hoechst High Intensity Objects (%) [10]: 25% | Population Mitochondria Different-Phenotype (%) [10]: 96% | Population Mitotic Cells (%) [10]: 30% | Population Normal (%) [10]: 74% | Population Pyknosed Nuclei (%) [10]: 16% | Population Tubulin-Different-Phenotype (%) [10]: 70% | Total Cell Count [10]: 212 | Population Apoptotic (%) [11]: 86% | Population Fragmented Nuclei (%) [11]: 15% | Population Healthy Nuclei (%) [11]: 64% | Population Hoechst High Intensity Objects (%) [11]: 40% | Population Membrane Permeable-Phenotype (%) [11]: 1% | Population Mitochondria Different-Phenotype (%) [11]: 92% | Population Mitotic Cells (%) [11]: 13% | Population Normal (%) [11]: 59% | Population Pyknosed Nuclei (%) [11]: 20% | Population Tubulin-Different-Phenotype (%) [11]: 54% | Total Cell Count [11]: 298 | Population Apoptotic (%) [12]: 87% | Population Fragmented Nuclei (%) [12]: 13% | Population Healthy Nuclei (%) [12]: 58% | Population Hoechst High Intensity Objects (%) [12]: 34% | Population Membrane Permeable-Phenotype (%) [12]: 0% | Population Mitochondria Different-Phenotype (%) [12]: 100% | Population Mitotic Cells (%) [12]: 12% | Population Normal (%) [12]: 65% | Population Pyknosed Nuclei (%) [12]: 28% | Population Tubulin-Different-Phenotype (%) [12]: 73% | Total Cell Count [12]: 223
